Data from ChEMBL document CHEMBL4765302, “Design, synthesis and biological evaluation of novel histone deacetylase1/2 (HDAC1/2) and cyclin-dependent Kinase2 (CDK2) dual inhibitors against malignant cancer” (Eur J Med Chem, 2020).
Active and inactive are the calls of the source. No cut-off for these calls is given here.

Legend:
NCI-H460 [1] = assay: Antiproliferative activity against human NCI-H460 cells assessed as reduction in cell growth incubated for 72 hrs by CCK-8 assay; format: functional, cell-based; conditions: NCI-H460, 72 h
In short: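 IC50 by CCK-8 assay across five solid-tumour lines (HCT116, HepG2, H460, HeLa, A375). Run only for compounds chosen after the single-concentration screen, with CS055 and roscovitine as references.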

A-375 [2] = assay: Induction of ROS accumulation in human A-375 cells at 1 uM incubated for 24 hrs by DCFH-DA staining based confocal microscopic analysis; format: functional, cell-based
In short: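 A375 cells treated at 1 µM or with DMSO blank for 24 h. Intracellular ROS detected with the fluorescent dye DCFH-DA.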

NCI-H460 [3] = assay: Induction of apoptosis in human NCI-H460 cells assessed as necrotic cells incubated for 48 hrs by annexin V-FITC and PI staining based flow cytometry; format: functional, cell-based; conditions: dose 0.5-2 µM
CDK2/Cyclin A2 = CDK2/Cyclin A2 (Homo sapiens, UniProt P24941); assay: Inhibition of recombinant human N-terminal GST-tagged CDK2/CyclinA2 expressed in baculovirus infected Sf21 cells using histone H1 as substrate incubated for 10 mins by luminescence based assay
A-375 [4] = assay: Induction of apoptosis in human A-375 cells assessed as early apoptotic cells at 0.5 uM incubated for 48 hrs by annexin V-FITC and PI staining based flow cytometry (reference value: 1.34 %); format: functional
HepG2 = assay: Antiproliferative activity against human HepG2 cells assessed as reduction in cell growth at 2 uM incubated for 72 hrs by CCK-8 assay relative to control; format: functional
NCI-H460 [5] = assay: Induction of apoptosis in human NCI-H460 cells assessed as late apoptotic cells at 2 uM incubated for 48 hrs by annexin V-FITC and PI staining based flow cytometry (reference value: 6.11 %); format: functional
NCI-H460 [6] = assay: Induction of cell cycle arrest in human NCI-H460 cells assessed as reduction in G0/G1 phase at 0.5 to 2 uM incubated for 24 hrs by PI staining based flow cytometry; format: functional; conditions: dose 0.5-2 µM
In short: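 Treatment at 2, 1 and 0.5 μM for 24 h, alongside CS055 and roscovitine, against a DMSO (0.1 %) blank. Cells then stained with propidium iodide and analyzed by flow cytometry.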

Histone deacetylase 1 = Histone deacetylase 1 (Homo sapiens, UniProt Q13547); assay: Potency index, ratio of IC50 of CS055 to IC50 of compound for inhibition of recombinant human HDAC1 using […] as substrate incubated for 10 mins followed by substrate addition and measured after 30 mins by fluorescence based assay
NCI-H460 [7] = assay: Antiproliferative activity against human H460 cells assessed as reduction in cell growth at 2 uM incubated for 72 hrs by CCK-8 assay relative to control; format: functional
A-375 [8] = assay: Induction of apoptosis in human A-375 cells assessed as early apoptotic cells at 2 uM incubated for 48 hrs by annexin V-FITC and PI staining based flow cytometry (reference value: 1.34 %); format: functional
HCT-116 [9] = assay: Induction of apoptosis in human HCT-116 cells assessed as late apoptotic cells at 1 uM incubated for 48 hrs by annexin V-FITC and PI staining based flow cytometry (reference value: 1.88 %); format: functional
HCT-116 [10] = assay: Induction of apoptosis in human HCT-116 cells assessed as apoptosis rate at 2 uM incubated for 48 hrs by annexin V-FITC and PI staining based flow cytometry relative to control; format: functional
A-375 [11] = assay: Induction of apoptosis in human A-375 cells assessed as necrotic cells at 0.5 uM incubated for 48 hrs by annexin V-FITC and PI staining based flow cytometry (reference value: 0.139 %); format: functional

Chain of Histone deacetylase 1 (Q13547 whole entry): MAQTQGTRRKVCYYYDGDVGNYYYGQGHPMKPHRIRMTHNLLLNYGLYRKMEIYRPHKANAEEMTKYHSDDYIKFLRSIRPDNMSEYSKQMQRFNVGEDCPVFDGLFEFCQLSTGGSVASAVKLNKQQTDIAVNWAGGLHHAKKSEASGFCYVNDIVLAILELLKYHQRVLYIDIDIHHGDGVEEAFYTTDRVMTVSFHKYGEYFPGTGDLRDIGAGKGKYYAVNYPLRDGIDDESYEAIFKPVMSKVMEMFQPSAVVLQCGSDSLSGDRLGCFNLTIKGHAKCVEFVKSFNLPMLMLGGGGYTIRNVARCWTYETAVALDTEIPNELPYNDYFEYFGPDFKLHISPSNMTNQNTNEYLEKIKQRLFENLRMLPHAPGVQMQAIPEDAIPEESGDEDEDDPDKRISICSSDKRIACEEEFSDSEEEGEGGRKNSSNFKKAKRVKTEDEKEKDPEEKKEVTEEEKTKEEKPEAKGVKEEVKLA

Question: With `Cc1ccc(Nc2nc(Cl)nc3c2ncn3Cc2ccc(C(=O)Nc3ccccc3N)cc2)cc1` as the compound, how does the IC50 (NCI-H460 [1]) read?
Answer: Its IC50 is 1.59 µM.

Question: What about the Activity (A-375 [2]) of the same compound?
Answer: The Activity was “Active”.

Question: What about the Activity (NCI-H460 [3]) of the same compound?
Answer: Its Activity is “Dose-dependent effect”.

Question: What about the IC50 (CDK2/Cyclin A2) of the same compound?
Answer: Its IC50 is 0.8 µM.

Question: And the Activity (A-375 [4])?
Answer: Its Activity is 10.6%.

Question: And the inhibition at 2 µM (HepG2)?
Answer: Its inhibition at 2 µM is 76.2%.

Question: What about the Activity (NCI-H460 [5]) of the same compound?
Answer: Its Activity is 47.1%.

Question: And the Activity (NCI-H460 [6])?
Answer: The Activity was “Active”.

Question: What about the Ratio IC50 (Histone deacetylase 1) of the same compound?
Answer: The Ratio IC50 was 3.

Question: And the inhibition at 2 µM (NCI-H460 [7])?
Answer: The inhibition at 2 µM was 67.3%.

Question: And the Activity (A-375 [8])?
Answer: The Activity was 7.19%.

Question: And the Activity (HCT-116 [9])?
Answer: The Activity was 14%.

Question: What about the Activity (HCT-116 [10]) of the same compound?
Answer: The Activity was 89.6%.

Question: And the Activity (A-375 [11])?
Answer: The Activity was 0.852%.
